A selection: hits, their analogues and other compounds. The true share with any hit is near 4.3%.
TAAR1 antag: human TAAR1 antagonists, primary screen, Fluo-8 calcium fluorescence, CHO RD-HGA16 cells. antagonist. inhibition, % at 3 µM. hit rate 1.5% among 360,000. AID 624466, 2012;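 active means inhibition above a per-plate cutoff, the mean inhibition of test compounds on that plate plus 3 SD, cut at about 49% in these data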
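Assay system: RD-HGA16 CHO cells with stable hTAAR1 and Gα16 / Reagent: EC80 β-phenethylamine stimulus / Doses: 3 µM, single point / Timing: dye loading 75 min at 37 °C, then 30 min room temperature / Measured by: Fluo-8 intracellular calcium dye fluorescence, real-time kinetic reads / Controls: vehicle wells and EC80 agonist wells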
m5-HT2A agonist: mouse Htr2a agonists via beta-arrestin recruitment, primary screen, cell-based, luminescence; CHO-K1 mHTR2A beta-arrestin complementation; percent of 30 µM serotonin response; activation, % at 7.6 µM; hit rate 0.66% among 360,000; AID 624169, 2012;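 active means activation above a run cutoff, the mean activation of all tested compounds plus 3 SD, cut at about 14% in these data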
Target sequence (P35363 whole entry, looked up): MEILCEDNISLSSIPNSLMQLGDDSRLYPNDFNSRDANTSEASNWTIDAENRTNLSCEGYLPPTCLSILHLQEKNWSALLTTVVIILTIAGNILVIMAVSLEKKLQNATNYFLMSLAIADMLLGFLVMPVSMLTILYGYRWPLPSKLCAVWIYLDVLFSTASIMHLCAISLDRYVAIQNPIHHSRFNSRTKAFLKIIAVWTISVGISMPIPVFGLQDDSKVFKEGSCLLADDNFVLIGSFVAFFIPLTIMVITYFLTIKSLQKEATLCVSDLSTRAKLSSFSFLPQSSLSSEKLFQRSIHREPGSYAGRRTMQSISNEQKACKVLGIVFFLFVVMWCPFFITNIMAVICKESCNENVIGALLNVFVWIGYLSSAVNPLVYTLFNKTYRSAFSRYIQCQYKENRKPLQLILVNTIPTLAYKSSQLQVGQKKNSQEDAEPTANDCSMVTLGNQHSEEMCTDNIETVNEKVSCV
MC4R barr agon: MC4R agonists recruiting beta-arrestin, primary screen, cell-based, luminescence, agonist arm of biased-ligand search. U2OS MC4R beta-arrestin complementation; percent of melanotan II response, DMSO zero. activation, % at 8.9 µM. hit rate 0.98% among 360,000. AID 540308, 2011;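 active means activation above a per-plate cutoff, the mean activation of sample wells on that plate plus 3 SD, cut at about 8% in these data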
MC4R antagonist: MC4R antagonists of cAMP signaling, primary screen, cell-based, TR-FRET, antagonist arm of biased-ligand search. Melanocortin receptor 4 (Homo sapiens), P32245. MC4R-expressing cells, MTII-stimulated cAMP, LANCE TR-FRET. inhibition, % at 6.5 µM. hit rate 0.48% among 360,000. AID 540295, 2011;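 active means inhibition above its plate's cutoff, the mean of tested wells on that plate plus 3 SD, cut at about 29% in these data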
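System: U2OS-MC4R stable cell line; Technique: Eu-cAMP/anti-cAMP TR-FRET, emission 671 nm; Repeats: single well per compound; Also added: Melanotan II; Dosing: one concentration, 6.5 µM nominal; Schedule: 30-min compound, 1-h challenge, 1-h detection, room temperature.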
TAAR1 ag: human TAAR1 agonists, primary screen, Fluo-8 calcium fluorescence, CHO RD-HGA16 cells. Trace amine-associated receptor 1 (Homo sapiens), Q96RJ0. vehicle wells 0%, saturating PEA agonist 100%. activation, % at 3 µM. hit rate 0.99% among 360,000. AID 624467, 2012;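 active means activation above the mean activation of all test compounds in the run plus 3 SD, cut at about 38% in these data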
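Test system: RD-HGA16 (CHO) cells co-expressing Gα16 and hTAAR1; dosing: one-point dosing at 3 µM (nominal); timing: 17-24 h seeding, 75 min 37 °C dye, 30 min RT; signal: kinetic Fluo-8 calcium fluorescence; read-out basis: % activation relative to PEA EC100 response; controls: DMSO and PEA EC100; replicates: n 1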
B2AR ag: beta2AR agonists driving receptor internalization, primary screen, cell-based, FAP fluorogen, flow cytometry; Beta-2 adrenergic receptor (Homo sapiens), P07550; Am2.2-beta2AR cells; response, % (test concentration not listed); hit rate 0.43% among 340,000; AID 504454, 2011;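 active means response above a set limit, near 3 SD of response in nonfluorescent compounds, cut at about 42% in these data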
B2AR ag CP1: beta2AR agonists via receptor internalization, confirmation, cell-based, FAP fluorogen, flow cytometry, single point, cherry pick 1; shares compounds with B2AR ag; Am2.2-beta2AR cells, FAP surface receptor; stronger effect = lower value; percent response (surface receptor), % at 10 µM; hit rate 25% among 1,100;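 active means surface receptor percent response at or below 58%, roughly 3 SD from nonfluorescent compounds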
B2AR FAP counter: counter-screen for beta-2AR agonists: fluorescence in Am2.2 cells | shares compounds with B2AR ag | FAP fluorogen flow cytometry, fluorescence counterscreen; stronger effect = lower value | calls only at 10 µM | 1,100 tested, under 10 active;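 active means percent response below a set limit in fluorescence channel 1 and below 50% in channel 8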
Each line names hits and unclear results; the compound was inactive in the other large screens (follow-up assays come after a bar, where shown).

Fc1cccc(-c2ccc3c(c2)CN(c2cccc(Cl)c2)Cc2cnnn2-3)c1	none (no result: MC4R barr agon, MC4R antagonist, B2AR ag)
CCOP(=O)(OCC)C(O)c1ccc(Br)cc1 (stereo unspecified)	none (no result: TAAR1 antag, TAAR1 ag)
COc1ccc(N2C(=O)/C(=C/c3ccc(C)o3)C(=O)NC2=S)cc1	B2AR ag 44
C[C@]12CCC(=O)C=C1C=CC1C2CC[C@]2(C)C(=O)CCC12 (stereo partly specified)	none
C#C[C@]1(O)CC[C@H]2[C@@H]3[C@H](O)C[C@H]4C[C@@H](O)CC[C@]4(C)[C@H]3CC[C@@]21C	none (no result: B2AR ag)
Oc1c(Br)c(Br)c(Br)c(Br)c1Br	none (no result: TAAR1 antag, TAAR1 ag)
Cc1ccc(C[n+]2c(-c3ccc(C)cc3)cc(-c3ccc(C)cc3)cc2-c2ccc(C)cc2)cc1	m5-HT2A agonist 17, MC4R barr agon 56 (no result: TAAR1 antag, TAAR1 ag)
CC[C@@H](CO)NC(=O)[C@@H]1C=C2c3cccc4c3c(cn4C)C[C@H]2N(C)C1	none (no result: m5-HT2A agonist)
COc1ccccc1Sc1ccccc1CC(C)N (stereo unspecified)	none
O=c1c2ccccc2nc(/C=C/c2ccc3c(c2)OCO3)n1-c1ccccc1	none
COC(=O)C1=C(c2cccc(OCc3ccccc3)c2)C[C@@H]2CC[C@H]1N2C(=O)NCCc1ccc(F)cc1	none
COc1cc(/C=C/c2nc3ccccc3c(=O)n2-c2ccc(O)cc2)ccc1O	TAAR1 antag 67
CN(C)c1ccc(/C=C/[N+](=O)[O-])cc1	TAAR1 ag 40
CSCCC(c1nnnn1C1CCCCC1)N1CCC(n2c(=O)[nH]c3ccccc32)CC1 (stereo unspecified)	TAAR1 antag 62 (no result: MC4R barr agon, MC4R antagonist, B2AR ag)
CC(C)C[C@H]1C(=O)N2CCC[C@H]2[C@]2(O)O[C@](NC(=O)[C@@H]3C=C4c5cccc6[nH]cc(c56)C[C@H]4N(C)C3)(C(C)C)C(=O)N12	m5-HT2A agonist 49 (no result: TAAR1 antag, TAAR1 ag)
COC(=O)C1=C(c2ccccc2OCc2ccccc2)C[C@@H]2CC[C@H]1N2C(=O)NCCOc1ccccc1Cl	none
O=C(NCCN1CCC2(CC1)C(=O)NCN2c1ccccc1)c1ccccc1F	none (no result: m5-HT2A agonist, MC4R barr agon, MC4R antagonist, B2AR ag)
COc1ccc2c(c1O)-c1c(OC)c(OC)cc3c1[C@H](C2)N(C)CC3	none
COC(=O)C1=C(c2ccc(F)cc2OCc2ccccc2)C[C@@H]2CC[C@H]1N2C(=O)NCc1ccc(C)cc1	TAAR1 antag 60
O=C(NCCN1CCC2(CC1)C(=O)NCN2c1cccc(F)c1)c1ccc2ccccc2c1	TAAR1 antag 106, TAAR1 ag 83 (no result: MC4R barr agon, MC4R antagonist, B2AR ag)
CCOc1cc(CNCCc2cccc(F)c2)ccc1OC	none
O=C1NC(=S)N(c2ccc(Cl)cc2)C(=O)/C1=C/N1CCN(C(=O)c2ccco2)CC1	TAAR1 ag 38
CC1=CC2OC3CC4OC(=O)C=CC=CC(=O)OCCC(C)C(O)C(=O)OCC2(CC1)C4(C)C31CO1 (stereo unspecified)	TAAR1 antag 89, MC4R barr agon 8.9, MC4R antagonist 37
Cc1nc2c(=O)n(C)c(=O)nc-2n(C)n1	B2AR ag 64
CN1C(=O)/C(=C/c2ccc(Cl)s2)C(=O)NC1=S	none
NC1=Nc2ccccc2Oc2ccccc21	TAAR1 ag 40
COc1ccc(NP(=O)(Oc2ccccc2OC)Oc2ccccc2OC)cc1	TAAR1 antag 59
OC(CNCc1ccccc1)c1ccc(Cl)cc1 (stereo unspecified)	none | B2AR ag CP1 inactive | B2AR FAP counter inactive
C=C1C(=O)O[C@@H]2C[C@@H](C)[C@@H]3C=CC(=O)[C@@]3(C)[C@@H](OC(=O)CC(=O)O[C@H]3[C@@H]4C(=C)C(=O)O[C@@H]4C[C@@H](C)[C@@H]4C=CC(=O)[C@]43C)[C@H]12	B2AR ag 48
CC(=O)OC1CCC2(C)C(=CC(=O)C3C2CCC2(C)C(OC(C)=O)CCC32)C1 (stereo unspecified)	none
CCCNC(=O)c1c(N)n(Cc2ccc3c(c2)OCO3)c2nc3ccccc3nc12	none (no result: TAAR1 antag, TAAR1 ag)
CC(=NCc1ccco1)c1c(O)n(-c2ccc(C)cc2)c(=O)[nH]c1=O	none
COc1ccc(-n2c(/C=C/c3ccc(O)c(O)c3)nc3ccccc3c2=O)cc1	TAAR1 antag 50
O=C(NC(C(Cl)Cl)N1CCOCC1)c1ccccc1 (stereo unspecified)	none
Fc1ccc(NC(=S)N2Cc3ccccc3-n3nncc3C2)cc1	none (no result: B2AR ag)
O=c1c2ccccc2[se]n1-c1ccccc1	TAAR1 ag 41
COc1ccc(-c2nn(CCC#N)cc2C(=O)NCc2ccccc2)cc1OC	none
COc1ccc(OC(=O)N(C)C[C@H]2OCc3cnnn3CCCC(=O)N([C@H](C)CO)C[C@H]2C)cc1	none (no result: B2AR ag)
O=c1[nH]c2ccccc2n1C1CCN(C(c2cc3ccccc3o2)c2nnnn2-c2ccc3c(c2)OCCO3)CC1 (stereo unspecified)	TAAR1 antag 66 (no result: MC4R barr agon, MC4R antagonist, B2AR ag)
CCN(CCCl)c1cc(CN(C)C)cc(NC(=O)c2ccc(C(=O)Nc3cc(CN(C)C)cc(N(CC)CCCl)c3)cc2)c1	B2AR ag 47
Cc1ccc(/C=C2\C(=O)NC(=S)N(c3cccc(F)c3)C2=O)o1	B2AR ag 50
Cc1ccsc1/C=C1\C(=O)NC(=S)N(C)C1=O	B2AR ag 55
CCCCn1c(=O)c(C(=O)Nc2ncccc2C)c(O)c2ccccc21	TAAR1 ag 55
CCC(C)(O)C(=O)OC1C(=O)OC2CC3C(C)=CC(O)C(O)C3(C)C3C4(O)OCC23C1C(C)C4O (stereo unspecified)	none (no result: B2AR ag)
